{"source": "paper PMC4443282", "about": "(Molecules and Cells, 2015)", "key": {"[1]": {"target": "T1, Y30F/Y55F/Y115F KSI (Pseudomonas putida, UniProt P07445, Y119F/Y32F/Y57F)", "T1 sequence (P07445 1-131 Y32F/Y57F/Y119F)": "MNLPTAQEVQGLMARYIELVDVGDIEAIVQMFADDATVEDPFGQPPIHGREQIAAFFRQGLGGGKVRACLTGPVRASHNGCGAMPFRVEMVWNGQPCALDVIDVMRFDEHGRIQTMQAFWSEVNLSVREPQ", "experiment": "Kinetic parameters kcat and KM for steroid substrate", "format": "biochemical"}, "[2]": {"system": "Y55F KSI", "experiment": "Kinetic parameters kcat and KM for steroid substrate", "format": "biochemical, Pseudomonas putida", "conditions": "relative to wild type"}, "[3]": {"conditions": "in solution; ref Ha et al., 2000; cited from earlier work"}, "[4]": {"system": "wild-type KSI", "experiment": "Kinetic parameters kcat and KM for steroid substrate", "format": "biochemical, Pseudomonas putida", "conditions": "relative to wild type"}, "[5]": {"system": "Y55F KSI", "conditions": "ref Kim et al., 2000; cited from earlier work"}, "[6]": {"system": "Y30F KSI", "experiment": "Kinetic parameters kcat and KM for steroid substrate", "format": "biochemical, Pseudomonas putida", "conditions": "relative to wild type"}, "[7]": {"target": "T2, Y115F KSI (Pseudomonas putida, UniProt P07445, Y119F)", "T2 sequence (P07445 1-131 Y119F)": "T1 sequence (P07445 1-131 Y32F/Y57F/Y119F) with F32Y, F57Y", "experiment": "Kinetic parameters kcat and KM for steroid substrate", "format": "biochemical"}, "[8]": {"system": "Y30F/Y55F KSI", "experiment": "Kinetic parameters kcat and KM for steroid substrate", "format": "biochemical, Pseudomonas putida", "conditions": "relative to wild type"}, "[9]": {"system": "Y30F KSI", "conditions": "ref Kim et al., 2000; cited from earlier work"}, "[10]": {"target": "T3, D38N KSI (Pseudomonas putida, UniProt P07445, D40N)", "T3 sequence (P07445 1-131 D40N)": "T1 sequence (P07445 1-131 Y32F/Y57F/Y119F) with F32Y, D40N, F57Y, F119Y", "experiment": "KD by quenching of intrinsic tryptophan fluorescence of KSI", "format": "binding", "outline": "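Mutant KSI was expressed in E. coli BL21(DE3) and purified to a single SDS-PAGE band. Steroid ligand in DMSO was titrated successively into KSI in 10 mM potassium phosphate with 10% DMSO. Intrinsic fluorescence was read at ex 295/em 315 nm and corrected for dilution. KD was fitted to a binding equation using total steroid and KSI concentrations. Mean ± SD of three independent experiments.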"}, "[11]": {"system": "Y30F/Y55F/Y115F/D38N KSI", "experiment": "KD by quenching of intrinsic tryptophan fluorescence of KSI", "format": "binding, Pseudomonas putida", "conditions": "relative to D38N KSI"}, "[12]": {"target": "T4, Y30F/Y55F/D38N KSI (Pseudomonas putida, UniProt P07445, D40N/Y32F/Y57F)", "T4 sequence (P07445 1-131 Y32F/D40N/Y57F)": "T1 sequence (P07445 1-131 Y32F/Y57F/Y119F) with D40N, F119Y", "experiment": "KD by quenching of intrinsic tryptophan fluorescence of KSI", "format": "binding"}, "[13]": {"target": "T5, Y55F/D38N KSI (Pseudomonas putida, UniProt P07445, D40N/Y57F)", "T5 sequence (P07445 1-131 D40N/Y57F)": "T1 sequence (P07445 1-131 Y32F/Y57F/Y119F) with F32Y, D40N, F119Y", "experiment": "KD by quenching of intrinsic tryptophan fluorescence of KSI", "format": "binding"}, "[14]": {"target": "T6, Y30F/D38N KSI (Pseudomonas putida, UniProt P07445, D40N/Y32F)", "T6 sequence (P07445 1-131 Y32F/D40N)": "T1 sequence (P07445 1-131 Y32F/Y57F/Y119F) with D40N, F57Y, F119Y", "experiment": "KD by quenching of intrinsic tryptophan fluorescence of KSI", "format": "binding"}, "[15]": {"target": "T7, Y115F/D38N KSI (Pseudomonas putida, UniProt P07445, D40N/Y119F)", "T7 sequence (P07445 1-131 D40N/Y119F)": "T1 sequence (P07445 1-131 Y32F/Y57F/Y119F) with F32Y, D40N, F57Y", "experiment": "KD by quenching of intrinsic tryptophan fluorescence of KSI", "format": "binding"}, "[16]": {"target": "T8, Y30F/Y55F/Y115F/D38N KSI (Pseudomonas putida, UniProt P07445, D40N/Y119F/Y32F/Y57F)", "T8 sequence (P07445 1-131 Y32F/D40N/Y57F/Y119F)": "T1 sequence (P07445 1-131 Y32F/Y57F/Y119F) with D40N", "experiment": "KD by quenching of intrinsic tryptophan fluorescence of KSI", "format": "binding"}, "[17]": {"conditions": "34 mM potassium phosphate, pH 7.0, 2.5 mM EDTA, 3.3 % methanol, 298 K"}}, "note": "Residue numbers refer to the chain shown, from its start.", "data": [{"molecule": "C[C@]12CCC(=O)CC1=CC[C@@H]1[C@@H]2CC[C@]2(C)C(=O)CC[C@@H]12", "note": "[5-AND, 5-androstene-3,17-dione]", "values": [{"measurement": "Km", "setting": "[1]; [17]", "result": "77.3 ± 5.6", "unit": "µM"}, {"measurement": "kcat", "setting": "[1]; [17]", "result": "(12.2 ± 0.2) × 10^3 s^−1"}, {"measurement": "Relative kcat", "setting": "[1]; relative to wild type", "result": 0.57}, {"measurement": "Relative kcat", "setting": "[2]", "result": 0.17}, {"measurement": "pKa of the C4 proton", "setting": "[3]", "result": 12.7}, {"measurement": "Relative kcat", "setting": "[4]", "result": 1}, {"measurement": "factor of decrease in kcat relative to the wild-type KSI", "setting": "[5]", "result": 6}, {"measurement": "Relative kcat", "setting": "[6]", "result": 0.84}, {"measurement": "Km", "setting": "[7]; [17]", "result": "41.7 ± 2", "unit": "µM"}, {"measurement": "kcat", "setting": "[7]; [17]", "result": "(14.5 ± 0.4) × 10^3 s^−1"}, {"measurement": "Relative kcat", "setting": "[7]; relative to wild type", "result": 0.68}, {"measurement": "Relative kcat", "setting": "[8]", "result": 0.50}, {"measurement": "factor of decrease in kcat relative to the wild-type KSI", "setting": "[9]", "result": 1.2}]}, {"molecule": "C[C@]12CC[C@@H]3c4ccc(O)cc4CC[C@H]3[C@@H]1CCC2=O", "note": "[estrone]", "values": [{"measurement": "Kd", "setting": "[10]", "result": 110, "unit": "nM"}, {"measurement": "decrease in binding energy", "setting": "[11]", "result": "1.3 to 1.4", "unit": "kcal/mol"}, {"measurement": "factor by which affinity is lower than that of D38N KSI", "setting": "[11]", "result": "9.1–11"}]}, {"molecule": "C[C@]12CCc3c(ccc4cc(O)ccc34)[C@@H]1CCC2=O", "note": "[equilenin]", "values": [{"measurement": "Kd", "setting": "[12]", "result": 250, "unit": "nM"}, {"measurement": "Kd", "setting": "[13]", "result": 80, "unit": "nM"}, {"measurement": "Kd", "setting": "[14]", "result": 70, "unit": "nM"}, {"measurement": "Kd", "setting": "[15]", "result": 70, "unit": "nM"}, {"measurement": "Kd", "setting": "[10]", "result": 31, "unit": "nM"}, {"measurement": "decrease in binding energy", "setting": "[11]", "result": "1.3 to 1.4", "unit": "kcal/mol"}, {"measurement": "factor by which affinity is lower than that of D38N KSI", "setting": "[11]", "result": "9.1–11"}, {"measurement": "Kd", "setting": "[16]", "result": 340, "unit": "nM"}]}]}
